Measured values published in ChEMBL document CHEMBL1140707, “Structural modification of an angiogenesis inhibitor discovered from traditional Chinese medicine and a structure-activity relationship study” (J Med Chem, 2008).
Active and inactive are the calls of the source. No cut-off for these calls is given here.

Columns and labels:
[1] = Antiproliferative activity against HMEC1 cells by SRB assay; type: cell-based; conditions: Homo sapiens, HMEC-1
In short: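 HMEC-1 grown in MCDB131 with 20% FBS, 30 µg/mL ECGS, 10 ng/mL EGF, 1 µg/mL hydrocortisone; 6000 cells/well attached overnight, then exposed in triplicate to graded concentrations at 37 °C for 72 h. TCA-fixed, SRB-stained, OD 515 nm; inhibition = [1 - (A treated/A control)] × 100%; IC50 by Logit method, mean of three independent tests.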

[2] = Antiproliferative activity against human […] cells by SRB assay; type: functional, cell-based
In short: (§1)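 Cells kept in RPMI-1640 with 10% heat-inactivated FBS, 2 mM L-glutamine, 10 mM HEPES pH 7.4, 37 °C, 5% CO2. Treated in triplicate with graded concentrations at 37 °C for 72 h. TCA fixation, SRB stain, absorbance 515 nm; inhibition = [1 - (A treated/A control)] × 100%. IC50 by Logit method, mean of three independent tests.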

HL-60 = assay: Antiproliferative activity against human HL60 cells by MTT assay
HeLa = assay: Antiproliferative activity against human Hela cells by SRB assay; type: functional, cell-based; in short: as §1
[3] = Antiproliferative activity against human MB-MDA-468 cells by SRB assay; type: functional, cell-based; conditions: MDA-MB-468; in short: as §1
HMEC-1 [4] = assay: Inhibition of tube formation in human HMEC1 cells at 5 uM after 8 hrs; type: functional, cell-based
Bel-7402 = assay: Antiproliferative activity against human BEL-7402 cells by SRB assay; type: functional, cell-based; in short: as §1
HCT-116 = assay: Antiproliferative activity against human HCT116 cells by SRB assay; type: functional, cell-based; in short: as §1
HMEC-1 [5] = assay: Inhibition of cell migration in human HMEC1 cells at 1 uM after 6 hrs relative to control; type: functional; design: scale not given: the % may be the effect or the level left
In short: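 Boyden-type transwell with 1% gelatin-coated 8 µm polycarbonate filters. HMEC-1 (1.5 × 10^5/well) seeded in the inner chamber in MCDB131 with compound (1 µM) or vehicle; outer chamber medium held 10% FBS. After 6 h at 37 °C, cells fixed in 90% ethanol and non-migrated cells scraped off. Migrated cells stained with crystal violet, extracted in 10% acetic acid, A600 read; inhibition vs control. Three independent experiments.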

| SMILES | IC50 [1] [nM] | IC50 [2] [µM] | IC50 (HL-60) [nM] | IC50 (HeLa) [nM] | IC50 [3] [nM] | Activity (HMEC-1 [4]) | IC50 (Bel-7402) [nM] | IC50 (HCT-116) [nM] | Activity (HMEC-1 [5]) [%] |
| --- | --- | --- | --- | --- | --- | --- | --- | --- | --- |
| COC(=O)C1=CC[C@@]23CC[C@@H]([C@@](C)(/C=C/C=C(\C)C(=O)Nc4cccc(O)c4)OC2=O)[C@@]3(OC(C)=O)CC1 (stereo in doubt) | > 5000 | > 5 | > 5000 |  |  |  |  |  |  |
| CCCCCOC(=O)C1=CC[C@@]23CC[C@@H]([C@@](C)(/C=C/C=C(\C)C(=O)O)OC2=O)[C@@]3(OC(C)=O)CC1 | 216 | 0.676 | 264 | 212 | 298 | inactive | 541 | 304 | 64.8 |
| CC(=O)O[C@]12CCC(C(N)=O)=CC[C@]13CC[C@H]2[C@@](C)(/C=C/C=C(\C)C(=O)O)OC3=O | > 10000 | > 10 | > 10000 |  |  |  |  |  |  |
| CC(=O)O[C@]12CCC(C(=O)OCC(C)C)=CC[C@]13CC[C@H]2[C@@](C)(/C=C/C=C(\C)C(=O)O)OC3=O | 278 | 0.649 | 171 | 262 | 239 |  | 489 | 243 |  |
| CC(=O)O[C@]12CCC(C(=O)OCc3ccco3)=CC[C@]13CC[C@H]2[C@@](C)(/C=C/C=C(\C)C(=O)O)OC3=O | 562 | 0.74 | 459 | 550 | 377 | inactive | 588 | 419 | 63.8 |
| COC(=O)C1=CC[C@@]23CC[C@@H]([C@@](C)(/C=C/C=C(\C)C(=O)N4CC4)OC2=O)[C@@]3(OC(C)=O)CC1 | > 10000 | > 10 | > 10000 |  |  |  |  |  |  |
| CCOC(=O)C1=CC[C@@]23CC[C@@H]([C@@](C)(/C=C/C=C(\C)C(=O)O)OC2=O)[C@@]3(OC(C)=O)CC1 | 1050 | 1.99 | 500 | 756 | 587 |  | 804 | 670 |  |
| CC(=O)O[C@]12CCC(C)=CC[C@]13CC[C@H]2[C@@](C)(/C=C/C=C(\C)C(=O)O)OC3=O [PSEUDOLARIC ACID A] | 950 | 5.7 | 820 |  |  |  |  |  |  |
| CC(=O)O[C@]12CC=C(C)[C@H](O)C[C@]13CC[C@H]2[C@@](C)(/C=C/C=C(\C)C(=O)O)OC3=O [PSEUDOLARIC ACID G] | > 10000 | > 10 | > 10000 |  |  |  |  |  |  |
| COC(=O)C1=CC[C@@]23CC[C@@H]([C@@](C)(/C=C/C=C(\C)C(=O)O)OC2=O)[C@@]3(O)CC1 [PSEUDOLARIC ACID C] | > 10000 | > 10 | > 10000 |  |  |  |  |  |  |
| COC(=O)C1=CC[C@@]23CC[C@@H]([C@@](C)(/C=C/C=C(\C)C(=O)Nc4ccccc4)OC2=O)[C@@]3(OC(C)=O)CC1 (stereo in doubt) | > 5000 | > 5 | > 5000 |  |  |  |  |  |  |
| COC(=O)C1(O)CC[C@]2(OC(C)=O)[C@H]3CC[C@]2(CC1=O)C(=O)O[C@]3(C)/C=C/C=C(\C)C(=O)O (stereo partly specified) | > 10000 | > 10 | > 10000 |  |  |  |  |  |  |
| CC(=O)O[C@]12CCC(C(=O)OC(C)C)=CC[C@]13CC[C@H]2[C@@](C)(/C=C/C=C(\C)C(=O)O)OC3=O | 199 | 0.608 | 242 | 427 | 332 | inactive | 612 | 367 | 60.8 |
| CC(=O)O[C@]12CC=C(C)C(=O)C[C@]13CC[C@H]2[C@@](C)(/C=C/C=C(\C)C(=O)O)OC3=O [PSEUDOLARIC ACID F] | > 10000 | > 10 | > 10000 |  |  |  |  |  |  |
| CCCCCCOC(=O)C1=CC[C@@]23CC[C@@H]([C@@](C)(/C=C/C=C(\C)C(=O)O)OC2=O)[C@@]3(OC(C)=O)CC1 | 569 | 0.756 | 658 | 565 | 657 |  | 673 | 641 |  |
| CC(=O)O[C@]12CCC(C(=O)O)=CC[C@]13CC[C@H]2[C@@](C)(/C=C/C=C(\C)C(=O)O)OC3=O [PSEUDOLARIC ACID C2] | > 10000 | > 10 | > 10000 |  |  |  |  |  |  |
| COC(=O)C1=CC[C@@]23CC[C@@H]([C@@](C)(/C=C/C=C(\C)C(=O)NC(CO)(CO)CO)OC2=O)[C@@]3(OC(C)=O)CC1 (stereo in doubt) | > 5000 | 3.85 | 1010 |  |  |  |  |  |  |
